Structures are written as SMILES. The source made the active and inactive calls. No cut-off for these calls is given here.

A short description of series [1]: Selectivity index, ratio of IC50 for rat L6 cells to IC50 for Plasmodium falciparum K1. The following applies: read-out: Ratio IC50. The series is classed as toxicity, cell-based. Put shortly: (§1)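 Each index is L6 IC50 divided by parasite IC50. L6 values are from the 70 h resazurin assay. T. b. rhodesiense STIB900 values are from the 70 h resazurin assay. P. falciparum K1 values are from erythrocytic-stage [³H]-hypoxanthine incorporation: 48 h drug exposure, then 24 h with label. L. donovani values are from the 72 h axenic amastigote CellTiter assay.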

In another series the test system is L6. Description: Cytotoxicity against rat L6 cells after 70 hrs by alamar blue assay. Format: cell-based. The following applies: L6, 70 h. Summed up: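 Cells were exposed to serial dilutions for 70 h at 37 °C, 5% CO₂, then given resazurin for 2–3 h. IC50 came from sigmoidal curves; two independent runs in duplicate. Top concentration was 90 μg/mL, converted to μM by molecular weight.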
In general terms: Resazurin is reduced to fluorescent resorufin, in cell work by metabolically active cells.

The nature of series [2]: Selectivity index, ratio of IC50 for rat L6 cells to IC50 for Trypanosoma brucei rhodesiense STIB900. Format: toxicity, cell-based. The following applies: read-out: Ratio IC50. Summed up: as §1
For series [3], the system named is Trypanosoma brucei rhodesiense. Put plainly: Antitrypanosomal activity against Trypanosoma brucei rhodesiense STIB900 infected in NMRI mouse assessed as mean parasitemia relaps day at 5 mg/kg, ip. Format: functional. The following applies: route intraperitoneal. Put shortly:
(§2)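 Female NMRI mice infected ip with 2 × 10⁴ STIB900 bloodstream forms. Groups of four dosed ip daily on days 3–6 postinfection; compounds in DMSO diluted with water to 10% final DMSO. Untreated infected controls. Tail-blood parasitaemia checked on days 7 and 10, twice weekly to day 30, then weekly to day 60. Relapse day recorded for mean relapse day; cure means parasite-free survival to day 60.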

The next series deals with Plasmodium falciparum. Description: Antiplasmodial activity against chloroquine-resistant Plasmodium falciparum K1 infected in human erythrocytes after 48 hrs assessed as [3H]hypoxanthine incorporation by liquid scintillation counting. Format: functional, organism-based.
Series [4] relates to Mus musculus. Put plainly: Toxicity in NMRI mouse infected with Trypanosoma brucei rhodesiense STIB900 assessed as survival at 5 mg/kg, ip after administered for 4 consecutive days from day 3 postinfection measured after 7 to 30 days. The note with it: in vivo. Format: organism-based. Also noted: dose 5 mg/kg, route intraperitoneal. Put shortly:
as §2

In a further series the test system is Leishmania donovani. Put plainly: Antileishmanial activity against Leishmania donovani MHOM/SD/62/1S-CL2D. Format: functional, organism-based. Summed up: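 Axenic amastigotes (MHOM/SD/62/1S-CL2_D) adapted from promastigotes and grown in amastigote medium at 37 °C. 6 × 10⁴ parasites per well were exposed to 2-fold serial dilutions for 72 h at 37 °C in humidified 5% CO₂. Growth was read with tetrazolium CellTiter reagent as absorbance at 490 nm. IC50 came from a four-parameter dose–response fit; duplicate determinations were averaged.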

Series [5] relates to Trypanosoma brucei rhodesiense. Put plainly: Antitrypanosomal activity against Trypanosoma brucei rhodesiense STIB900 after 70 hrs by alamar blue assay. The series is classed as functional, organism-based. The following applies: STIB900, 70 h.
Series [6] in a line: Selectivity index, ratio of IC50 for rat L6 cells to IC50 for Leishmania donovani MHOM/SD/62/1S-CL2D. The series is classed as toxicity, cell-based. The note with it: read-out: Ratio IC50. Summed up:
as §1

The subject of series [7] is Mus musculus. Put plainly: Toxicity in NMRI mouse infected with Trypanosoma brucei rhodesiense STIB900 assessed as survival at 1 mg/kg, ip after administered for 4 consecutive days from day 3 postinfection measured after 7 to 30 days. Format: organism-based. The note with it: in vivo. Also noted: dose 1 mg/kg, route intraperitoneal. Put shortly:
as §2

The test system of series [8] is Mus musculus. Put plainly: Toxicity in NMRI mouse infected with Trypanosoma brucei rhodesiense STIB900 assessed as survival at 10 mg/kg, ip after administered 1 day postinfection measured after 7 to 30 days. The note with it: in vivo. The series is classed as organism-based. Also noted: dose 10 mg/kg, route intraperitoneal. Summed up: (§3)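 Single-dose ip regimen at 10 mg/kg in female NMRI mice infected ip with 2 × 10⁴ STIB900 bloodstream forms, four mice per group. Dosing solution was DMSO diluted with water to 10% final DMSO. Tail-blood parasitaemia followed to day 60 postinfection, with relapse day recorded; untreated infected controls.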

Series [9] concerns Trypanosoma brucei rhodesiense. Description: Antitrypanosomal activity against Trypanosoma brucei rhodesiense STIB900 infected in NMRI mouse assessed as mean parasitemia relaps day at 10 mg/kg, ip. Format: functional. The following applies: route intraperitoneal. Summed up: as §3
Series [10] deals with Trypanosoma brucei rhodesiense. Put plainly: Antitrypanosomal activity against Trypanosoma brucei rhodesiense STIB900 infected in NMRI mouse assessed as mean parasitemia relaps day at 1 mg/kg, ip. The series is classed as functional. The following applies: route intraperitoneal. Put shortly:
as §2

Series [11] concerns Mus musculus. Description: Toxicity in NMRI mouse infected with Trypanosoma brucei rhodesiense STIB900 assessed as survival at 8 mg/kg, ip after administered for 4 consecutive days from day 3 postinfection measured after 7 to 30 days. The note with it: in vivo. Format: organism-based. Also noted: dose 8 mg/kg, route intraperitoneal. Summed up: as §2
The subject of series [12] is Mus musculus. Put plainly: Toxicity in NMRI mouse infected with Trypanosoma brucei rhodesiense STIB900 assessed as survival at 2 mg/kg, ip after administered for 4 consecutive days from day 3 postinfection measured after 7 to 30 days. The series is classed as organism-based. Also noted: dose 2 mg/kg, route intraperitoneal. The note with it: in vivo. Summed up: as §2

For series [13], the system named is Trypanosoma brucei rhodesiense. Put plainly: Antitrypanosomal activity against Trypanosoma brucei rhodesiense STIB900 infected in NMRI mouse assessed as mean parasitemia relaps day at 0.5 mg/kg, ip. Format: functional. The note with it: route intraperitoneal. Summed up:
as §2

For series [14], the system named is Mus musculus. Put plainly: Toxicity in NMRI mouse infected with Trypanosoma brucei rhodesiense STIB900 assessed as survival at 0.5 mg/kg, ip after administered for 4 consecutive days from day 3 postinfection measured after 7 to 30 days. Format: organism-based. Also noted: dose 0.5 mg/kg, route intraperitoneal. The following applies: in vivo. Put shortly: as §2

The next series concerns Plasmodium berghei. Put plainly: Antiplasmodial activity against Plasmodium berghei infected in mice (Mus musculus) assessed as inhibition of parasitaemia at 30 mg/kg, subcutaneous for 4 days. Format: functional, organism-based. Also noted: dose 30 mg/kg. Put shortly:
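P. berghei mouse model. Compound was given subcutaneously at 30 mg/kg daily for four days. The read-out was blood parasite count. For in vivo use, compounds were dissolved in DMSO and diluted with distilled water to 10% DMSO final.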

The subject of series [15] is Trypanosoma brucei rhodesiense. Description: Antitrypanosomal activity against Trypanosoma brucei rhodesiense STIB900 infected in NMRI mouse assessed as mean parasitemia relaps day at 20 mg/kg, ip. The series is classed as functional. The following applies: route intraperitoneal. Summed up: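 Female NMRI mice were infected ip with 2 × 10⁴ STIB900 bloodstream forms, in groups of four. Compound in 10% DMSO/distilled water was given ip at 5 mg/kg daily on days 3–6 postinfection, with untreated infected controls. Tail-blood parasitaemia was checked on days 7 and 10, then twice weekly to day 30 and weekly to day 60. Relapse day was recorded for mean relapse day.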

Turning to `Cl.Cl.N=C(N)c1cccc(-c2cn(-c3cccc(C(=N)N)c3)nn2)c1`, the selectivity ratio in [1] was 10400; in [2], 2640; in series [6], 5. Also, the IC50 in the series with L6 is 219 µM; in the series on Plasmodium falciparum, 0.021 µM; with Leishmania donovani, 48 µM; in series [5], 0.083 µM. The Activity in series [3] was 10 days; in the series on Mus musculus [4], “Toxic”.
For `Cl.Cl.Oc1ccc(C2=NCCN2)cc1-c1cn(-c2ccc(C3=NCCN3)cc2)nn1`, the values for the selectivity ratio in series [1], in series [2] and in series [6] were above 21100, above 4420 and above 4, respectively. For the same compound, the IC50 was above 190 µM with L6, 0.009 µM with Plasmodium falciparum, 43 µM in the series on Leishmania donovani and 0.043 µM in series [5]. The Activity in series [3] is 10.75 days; in the series with Mus musculus [4], “Toxic”.
Regarding `Cl.Cl.N=C(N)c1cccc(-n2cc(-c3cc(C(=N)N)ccc3O)nn2)c1`, the selectivity ratio in [1] was above 3780; in series [2], above 782; in [6] it was above 7. Further, the IC50 in the series on L6 was above 136 µM; in the series on Plasmodium falciparum, 0.036 µM; in the series on Leishmania donovani, 20 µM; in series [5] it was 0.174 µM. Further, the Activity is 14.75 days in [3] and “Toxic” in the series on Mus musculus [4].
With `COc1cc(C(=N)N)ccc1-c1cn(-c2cccc(C(=N)N)c2)nn1.Cl.Cl`, the selectivity ratio was 23400 in series [1], 32800 in series [2] and 15 in series [6]. In addition, the IC50 in the series on L6 was 164 µM; in the series on Plasmodium falciparum, 0.007 µM; with Leishmania donovani it was 11 µM; in series [5] it was 0.005 µM. Besides, the Activity entry in the series with Mus musculus [7] is “Toxic”; in the series on Mus musculus [4], “Non-toxic”; with Mus musculus [8], “Toxic”; in [9] it was 23.5 days; in [10], 9.5 days.
Consider `COc1cc(C(=N)N)ccc1-n1cc(-c2cccc(C(=N)N)c2)nn1.Cl.Cl`, for which the selectivity ratio in series [1] was above 7680; in series [2], above 17500; in [6] it was above 6. Moreover, the IC50 in the series with L6 was above 192 µM; in the series with Plasmodium falciparum, 0.025 µM; in the series with Leishmania donovani it was 33 µM; in [5], 0.011 µM. Also, the Activity is 13 days in series [3] and “Toxic” with Mus musculus [4].
`Nc1nc(N)nc(Nc2ccc([As]3SCC(CO)S3)cc2)n1` (centres undefined) [MELARSOPROL]: the Activity result with Mus musculus [11] is “Non-toxic”; in the series with Mus musculus [12] it was “Non-toxic”; in series [10] it was 20 days.
In the case of `Cl.Cl.N=C(N)c1ccc(-c2cn(-c3ccc(C(=N)N)cc3)nn2)cc1`, the selectivity ratio in [1] was 4050; in series [2], 2020; in series [6], below 1. In addition, the IC50 in the series with L6 turned out to be 8.1 µM; with Plasmodium falciparum it was 0.002 µM; in the series with Leishmania donovani, 9.1 µM; in series [5], 0.004 µM. The Activity in series [13] was 25.5 days; with Mus musculus [7], “Non-toxic”; with Mus musculus [4], “Non-toxic”; in series [9], 27 days; in the series on Mus musculus [14], “Toxic”.
For the compound `Cl.Cl.Oc1cc(C2=NCCN2)ccc1-c1cn(-c2ccc(C3=NCCN3)cc2)nn1`, the selectivity ratio is above 317000 in series [1], above 5000 in series [2] and above 8 in series [6]. In addition, the IC50 was above 190 µM in the series on L6, 0.0006 µM with Plasmodium falciparum, 24 µM in the series on Leishmania donovani and 0.038 µM in [5]. Besides, the figures for the Activity (in series [3]; in the series with Mus musculus [4]) were 10 days and “Toxic”, respectively. The outcome with Plasmodium berghei was inactive.
Consider `COc1ccc(C2=NCCN2)cc1-c1cn(-c2cccc(C3=NCCN3)c2)nn1.Cl.Cl`, for which the selectivity ratio in series [1] is above 12600; in series [2], above 29300; in series [6], above 36. Also, the IC50 is above 176 µM in the series on L6, 0.014 µM in the series on Plasmodium falciparum, 4.9 µM in the series on Leishmania donovani and 0.006 µM in series [5]. In addition, the Activity result is “Toxic” with Mus musculus [7], “Non-toxic” in the series with Mus musculus [4], 14 days in series [9] and 12 days in [10].
With `Cl.Cl.N=C(N)c1ccc(-n2cc(-c3ccc(C(=N)N)cc3O)nn2)cc1`, the selectivity ratio turned out to be 24600 in series [1], 3080 in series [2] and 11 in series [6]. The IC50 with L6 was 49.3 µM; with Plasmodium falciparum it was 0.002 µM; in the series with Leishmania donovani, 4.3 µM; in series [5] it was 0.016 µM. Also, in the series with Mus musculus [4], the Activity result is recorded as “Non-toxic”.
In the case of `N=C(N)c1ccc(OCCCCCOc2ccc(C(=N)N)cc2)cc1` [PENTAMIDINE], the Activity in [3] amounted to 20 days; in [15], 26 days.

As a reminder, the IC50 is the concentration needed to halve the response being measured.

Values taken from ChEMBL document CHEMBL1156777, “Synthesis and antiprotozoal activity of cationic 1,4-diphenyl-1H-1,2,3-triazoles” (J Med Chem, 2010).
